# Screening results (PubChem BioAssay)
# Scp1 inh: Scp-1 phosphatase inhibitors, primary screen, biochemical, colorimetric, uHTS; Carboxy-terminal domain RNA polymerase II polypeptide A small phosphatase 1 (Homo …; Recombinant Scp1, phosphopeptide, malachite green phosphate absorbance; inhibition, % at 20 µM; hit rate 0.88% among 340,000; AID 493091, 2011;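 active = inhibition above about 50% at 20 µM, limit read from the data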;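 note: plate controls were DMSO wells with enzyme for no effect and wells lacking enzyme for full effect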
# Target sequence (Q9GZU7 76-261 limits assumed): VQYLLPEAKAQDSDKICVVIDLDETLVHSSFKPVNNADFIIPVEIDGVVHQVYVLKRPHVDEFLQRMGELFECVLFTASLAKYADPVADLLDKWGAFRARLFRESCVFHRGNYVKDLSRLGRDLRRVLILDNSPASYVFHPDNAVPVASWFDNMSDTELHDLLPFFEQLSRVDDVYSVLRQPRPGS
#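 Times: enzyme reaction 45 min at room temperature, colour 5 min, stabilisation 30 min. Material: SCP-1 catalytic fragment, aa 76-261. Medium: Acidic Tris acetate buffer with magnesium and detergent. Signal: colorimetric free-phosphate detection, absorbance 630 nm. Read-out basis: % inhibition of SCP-1 phosphate liberation. Reagent: Phosphorylated 17-residue peptide substrate.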
# STEP inh: STEP phosphatase inhibitors, primary screen, biochemical, fluorescence intensity, uHTS; Tyrosine-protein phosphatase non-receptor type 5 (Homo sapiens), P54829; recombinant STEP, OMFP fluorogenic substrate; inhibition, % at 20 µM; hit rate 0.25% among 360,000; AID 588621, 2011;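 active = inhibition at 20 µM, scaled per plate between control wells, above about 37%, limit read from the data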;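 note: 0% = DMSO with enzyme and substrate and 100% = substrate only without enzyme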
#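 Assay system: isolated STEP enzyme. Buffer or medium: pH 6.0 Bis-Tris with DTT and Tween 20. Also added: fluorogenic phosphatase substrate OMFP at 25 µM final. Dosing: 20 µM, 1% DMSO. Timing: 20 min reaction, room temperature, in the dark. Measured by: fluorescence intensity, excitation 480 nm, emission 540 nm. Evaluation: normalized % inhibition.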
# SUMO1 PPI mod: modulators of SUMO1 protein-protein interactions, primary screen, biochemical, uHTS; inhibition, % at 20 µM; SUMO1 binding to a labelled peptide, TR-FRET, 1 h; AID 602429, 2012; hit rate 0.33% among 360,000; Small ubiquitin-related modifier 1 (Homo sapiens), P63165; in the data active = inhibition above about 37%
# Target sequence (P63165 whole entry, looked up): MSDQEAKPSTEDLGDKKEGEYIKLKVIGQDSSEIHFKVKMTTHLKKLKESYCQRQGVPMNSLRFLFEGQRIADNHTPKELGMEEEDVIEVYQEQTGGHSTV
# NadD block: inhibitors of S. aureus NadD, primary screen, biochemical, colorimetric, uHTS | Nicotinate-nucleotide adenylyltransferase NadD (Staphylococcus aureus N315) | purified NadD enzyme, colorimetric absorbance read-out | inhibition, % at 20 µM | hit rate 0.78% among 360,000 | AID 602399, 2012; in the data active = inhibition above about 26%
# DNMT1 inh: human DNMT1 methyltransferase inhibitors, primary screen, biochemical, molecular beacon, fluorescence, HinP1I cleavage, uHTS; DNA (cytosine-5)-methyltransferase 1 (Homo sapiens), P26358; inhibition (reported as % activation of signal), % at 10 µM; hit rate 0.83% among 360,000; AID 588458, 2011; in the data active = inhibition above about 50%
# LMPTP inh: LMPTP phosphatase inhibitors, primary screen, biochemical, fluorescence intensity, uHTS | recombinant LMPTP-A, OMFP fluorogenic substrate | inhibition, % at 20 µM | hit rate 0.22% among 360,000 | AID 651560, 2012;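 active = compounds that cut the enzyme signal by at least half of the control window in the single-dose screen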;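 note: plate controls were DMSO wells with enzyme plus substrate for no effect and substrate without enzyme for full effect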
# Target sequence (P24666 whole entry, looked up): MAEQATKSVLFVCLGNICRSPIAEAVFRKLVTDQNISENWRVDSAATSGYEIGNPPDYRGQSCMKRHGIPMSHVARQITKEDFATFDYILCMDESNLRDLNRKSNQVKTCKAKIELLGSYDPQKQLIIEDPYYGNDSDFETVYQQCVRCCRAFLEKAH
#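 Test system – LMPTP-A enzyme · Amount – LMPTP-A at 0.625 nM final in the reaction · Buffer or medium – Bis-Tris pH 6.0, DTT, detergent · Reagent – OMFP 400 µM · Doses – single 20 µM dose · Schedule – reaction 50 min, room temperature, dark · Detection – fluorescence intensity of OMFP turnover product · Evaluation – percent inhibition versus substrate-only and uninhibited controls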
# Scp1 confirm: Scp-1 phosphatase inhibitors, retest, confirmation, biochemical, colorimetric, single concentration; hit rate 61% among 2,500; AID 540281, 2011; inhibition, % at 20 µM; shares compounds with Scp1 inh; recombinant SCP-1 catalytic domain, phosphate release, malachite green absorbance;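 note: plate controls were DMSO with enzyme for no effect and buffer wells lacking enzyme for full effect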
# MG interference: colorimetric readout interference by compounds, confirmation, artefact control for Scp-1 inhibitor project, biochemical, single concentration; shares compounds with Scp1 inh; Colorimetric interference counterscreen, malachite green absorbance 630 nm; apparent inhibition (interference), % at 20 µM; 2,500 tested, under 10 active; AID 540313, 2011;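 note: compounds added after enzyme reaction finished so only phosphate colour detection is probed; plate controls were DMSO wells with completed Scp-1 reaction for no effect and substrate wells lacking enzyme for full effect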
# Scp1 DSF: Scp-1 binding by thermal shift, confirmation, orthogonal assay for Scp-1 inhibitor project, biophysical, differential scanning fluorimetry; shares compounds with Scp1 inh; hit rate 25% among 1,500; thermal shift relative to vanadate control, % at 40 µM; AID 540329, 2011; Recombinant SCP1, Sypro Orange thermal shift Tm;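 active = substances whose mean melting-temperature shift, as a percentage of the reference inhibitor's shift, reaches about 5.3%, limit read from the data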;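 note: 0% = Tm of DMSO wells and 100% = Tm with sodium orthovanadate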
# * hit, by the source's call; · = not tested or not shown. Rows were chosen to be rich in hits. Some 2.3% of all compounds tested hit in one or more screens of this group.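 Rule for the calls, unless noted: active = inhibition of at least 30% at 20 µM; inactive = the rest.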
SMILES,Scp1 inh,STEP inh,SUMO1 PPI mod,NadD block,DNMT1 inh,LMPTP inh,Scp1 confirm,MG interference,Scp1 DSF
CC1CCCC(C)N1C(=O)COC(=O)CCC1CCCC1 (centres undefined),-1,-1,0,4,-1,-1,·,·,·
CC(=O)Nc1ccc(-c2ccnc3c2CC(C(=O)Nc2cccc(C(F)(F)F)c2)O3)cc1 (centres undefined),·,-3,22,4,4,2,·,·,·
Cc1noc(C)c1S(=O)(=O)Nc1ccc2c(c1)C(=O)N([C@H](C)CO)C[C@H](C)[C@@H](CN(C)C(=O)NC1CCCCC1)O2,56*,-2,7,5,9,-1,21,-6,·
CCc1c(C)sc2nc3c(C(=O)N4CCOCC4)cc(C(=O)c4ccccc4O)cn3c(=O)c12,-9,-1,-19,5,-9,1,·,·,·
Clc1ccc(-c2cn3ccccc3n2)cc1,-4,0,-3,-1,7,0,·,·,·
O=c1ccc(-c2ccc(S(=O)(=O)NCC3CCN(Cc4ccccc4F)CC3)s2)n[nH]1,-3,-2,2,14,-4,28,·,·,·
O=C(NCC1CCCN(C(=O)Cc2ccccc2Cl)C1)c1ccc(F)cc1 (centres undefined),8,2,0,2,1,-1,·,·,·
Cc1cccc(C)c1NC(=O)C1CCCN1S(=O)(=O)c1ccc2c(c1)n(C)c(=O)c(=O)n2C (centres undefined),-4,1,-2,-4,1,-3,-14,-18,·
C/C(N)=C(/C#N)C(=O)CN1C(=O)NC(Cc2c[nH]c3ccccc23)C1=O (centres undefined),65*,12,11,0,17,7,60*,-11,2
O=C(NNC(=O)c1ccccc1F)c1ccc(Cl)c(S(=O)(=O)N2CCOCC2)c1,57*,-2,7,-3,3,0,-12,-13,·
COc1cccc(CN(C)C(=O)c2cc(S(=O)(=O)NC3CCCCC3)ccc2C)c1OC,5,0,-2,-5,2,1,·,·,·
O=C(NS(=O)(=O)c1ccccc1)c1cccc(Br)c1,62*,-2,5,-3,2,-2,-5,-10,·
O=C(NCCN1C(=O)S/C(=C\c2ccccc2F)C1=O)C1=COCCO1,5,11,-28,5,3,3,·,·,·
CC(=O)N(CCC(Cc1ccccc1)c1ccco1)Cc1ccco1 (centres undefined),0,1,3,-1,-9,1,·,·,·
O=C(Nc1ccc(Cl)cc1)[C@@H]1[C@@H]2C(=O)N(c3cccc(F)c3)C(=O)[C@@H]2[C@H]2C=CC=NN21,-9,0,-11,21,-17,1,·,·,·
CC(=O)Nc1ccc(NC(=O)CSc2ccc(-c3ccco3)nn2)cc1,51*,2,5,-1,-3,3,14,-23,·
CCSc1nnc(NC(=O)C2CC=CCC2C(=O)O)s1 (centres undefined),87*,12,5,-5,27,0,53*,-8,-5
COc1ccc(C2=NS(=O)(=O)N(C)C(C(=O)Nc3ccc4c(c3)OCO4)=C2)cc1OC,-7,-5,-24,-1,-18,1,·,·,·
Cc1ccc(OCC(=O)Nc2ccc(CN3CCOCC3)cc2)cc1,70*,-1,1,0,1,0,-12,-15,·
COc1ccc2[nH]cc(/C=C/c3cc[n+](C)cc3)c2c1,58*,-2,-60,20,-6,4,-21,-18,·
CC(C)NC(=O)N(C)C[C@@H]1Oc2ccc(NC(=O)CCN3CCOCC3)cc2CC(=O)N([C@@H](C)CO)C[C@@H]1C,52*,-1,4,-3,5,-2,19,-14,·
O=C(N/N=C/c1ccncc1)c1ccc(NC(=O)c2ccc(Cl)cc2)cc1,64*,21,-1,0,1,11,26,-10,·
COc1cc2nc(NC(=O)c3ccco3)sc(=O)c2cc1OC,51*,39,5,-4,10,12,43*,-12,-16
Cc1ccc(S(=O)(=O)N2CCOCC2)cc1C(=O)NCCCN1CCCC1=O,·,-1,0,4,-2,-2,·,·,·
Nc1c(C(=O)Nc2ccccc2)sc2nc3c(c(-c4ccco4)c12)CCCC3,-2,2,0,16,14,1,·,·,·
SMILES,Scp1 inh,STEP inh,SUMO1 PPI mod,NadD block,DNMT1 inh,LMPTP inh,Scp1 confirm,MG interference,Scp1 DSF
COc1ccc(F)cc1S(=O)(=O)NCCCn1ccnc1,-5,-2,0,-5,-2,-4,·,·,·
COCC(=O)Nc1ccc2c(c1)[C@@H]1C[C@H](CC(=O)NCc3cccc(F)c3)O[C@@H](CO)[C@@H]1O2,·,-2,2,-6,9,-3,·,·,·
CC(C)CCC(C(=O)NC(C)c1ccccc1)C(=O)NC(C)c1ccccc1 (centres undefined),92*,10,9,-5,22,52*,57*,-21,-29
C[C@@H]1CN([C@H](C)CO)C(=O)CCCn2nncc2CO[C@@H]1CN(C)C(=O)NC1CCCCC1,·,-1,3,6,6,-1,·,·,·
Cn1c(SCC(=O)NNC(=O)Cc2ccccc2)nc2ccccc2c1=O,-7,0,2,7,1,-2,·,·,·
CCOc1cc(/C=C2\C(=N)N3N=CSC3=NC2=O)ccc1OS(=O)(=O)c1ccccc1,-2,0,9,2,4,1,·,·,·
Cc1nn(C)cc1-c1cc(C(=O)O)c2ccccc2n1,1,-2,-3,8,0,-1,·,·,·
O=C(N[C@@H](Cc1ccccc1)C(=O)N1CCN(S(=O)(=O)c2ccc(F)cc2)CC1)c1ccco1,-6,4,4,2,1,0,·,·,·
CCOC(=O)c1[nH]c(C)c(C(=O)NCc2ccco2)c1C,64*,5,1,-3,3,0,-8,-16,·
